This is an account of results in ChEMBL document CHEMBL1221379, “Identification and hit-to-lead optimization of a novel class of CB1 antagonists” (Bioorg Med Chem Lett, 2010).

Values after ≈ are worked out from the molar mass of the structure shown. Bounds are passed on as bounds.

The subject of data set [1] is Mus musculus. The data set is described as follows: Inhibition of WIN-55212-2-induced hypothermia in sc dosed mouse assessed as change in rectal temperature administered 15 mins before WIN-55212-2 challenge measured after 60 mins. Conditions: 1 h.
Data set [2] concerns Mus musculus. The experiment in a line: Inhibition of WIN-55212-2-induced hypothermia in mouse assessed as change in rectal temperature at 1 umol/kg sc administered 15 mins before WIN-55212-2 challenge measured after 60 mins. Further details: scale not given: the % may be the effect or the level left.
The subject of data set [3] is Mus musculus. The experiment in a line: Inhibition of WIN-55212-2-induced hypothermia in mouse assessed as change in rectal temperature at 3 umol/kg sc administered 15 mins before WIN-55212-2 challenge measured after 60 mins. Further details: scale not given: the % may be the effect or the level left.
Data set [4] concerns Mus musculus. The data set is described as follows: Inhibition of WIN-55212-2-induced hypothermia in mouse assessed as change in rectal temperature at 10 umol/kg sc administered 15 mins before WIN-55212-2 challenge measured after 60 mins. Details: scale not given: the % may be the effect or the level left.
For data set [5], the system named is Mus musculus. The experiment in a line: Inhibition of WIN-55212-2-induced hypothermia in mouse assessed as change in rectal temperature at 30 umol/kg sc administered 15 mins before WIN-55212-2 challenge measured after 60 mins. Further details: scale not given: the % may be the effect or the level left.
Data set [6] relates to Mus musculus. The data set is described as follows: Inhibition of WIN-55212-2-induced hypothermia in mouse assessed as change in rectal temperature at 0.1 umol/kg sc administered 15 mins before WIN-55212-2 challenge measured after 60 mins. Further details: scale not given: the % may be the effect or the level left.
Data set [7] concerns Mus musculus. The data set is described as follows: Inhibition of WIN-55212-2-induced hypothermia in mouse assessed as change in rectal temperature at 0.3 umol/kg sc administered 15 mins before WIN-55212-2 challenge measured after 60 mins. Details: scale not given: the % may be the effect or the level left.
Data set [8] has as its system Mus musculus. The data set is described as follows: Inhibition of WIN-55212-2-induced hypothermia in mouse assessed as change in rectal temperature at 0.01 umol/kg sc administered 15 mins before WIN-55212-2 challenge measured after 60 mins. Further details: scale not given: the % may be the effect or the level left.
A short description of data set [9]: Aqueous solubility of the compound. It counts as physicochemical. Conditions: buffer. The procedure, abridged:
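Shake-flask method. 10 mM DMSO stock added to 0.05 M phosphate buffered saline pH 7.4, 2% DMSO final. Vortexed at 1500 rpm for 24 h at 21 °C, then vacuum-filtered. Filtrate assayed by HPLC with UV at 230 nm against a calibration from a 50 µM DMSO solution. Duplicate determinations, averaged.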

Data set [10] in a line: Metabolic stability in human liver microsome assessed as compound remaining after 0.5 hrs. The class given is ADME. Conditions: liver microsomes, read-out: Stability. Put shortly:
(§1)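 Human or mouse liver microsomes (300 nM cytochrome P450) in phosphate buffer pH 7.4 with 1 µM test compound and 1 mM NADPH. Incubated 30 min at 37 °C, stopped with acetonitrile, centrifuged, and analysed by LC/MS. Result given as % compound remaining at 0.5 h.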
A general note: Liver microsomes are a subcellular fraction often used to study metabolism.

Data set [11] can be described thus: Metabolic stability in mouse liver microsome assessed as compound remaining after 0.5 hrs. It counts as ADME. Conditions: liver microsomes, read-out: Stability. Put shortly:
as §1

Data set [12] has as its target Cannabinoid receptor 1 (Homo sapiens, UniProt P21554). The experiment in a line: Antagonist activity at human cannabinoid CB1 receptor expressed in CHO cells by luciferase reporter gene assay. Background: A reporter such as luciferase makes a cellular process visible.
Data set [13] in a line: AUC (0 to 7.5 hrs) in Wistar rat at 5 mg/kg, po. Details: time < 7.5 hr, dose 5 mg/kg, route oral. It counts as ADME, organism-based. Conditions: plasma. The procedure, abridged:
(§2)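 Male Wistar rats dosed 5 mpk po in 0.5% gelatin in 5% mannitol (aq), or 1 mpk iv in 20% N,N-dimethylacetamide in saline. AUC po taken over 0–7.5 h; clearance and half-life from iv dosing; oral bioavailability and Vss from po/iv pharmacokinetic parameters.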

The nature of data set [14]: Oral bioavailability in Wistar rat at 5 mg/kg. It counts as ADME, organism-based. Conditions: in vivo. The procedure, abridged:
as §2

A short description of data set [15]: Clearance in Wistar rat at 1 mg/kg, iv. It counts as ADME, organism-based. Details: dose 1 mg/kg, route intravenous. Conditions: in vivo. The procedure, abridged: as §2
Data set [16] is described as follows: Volume of distribution at steady state in Wistar rat at 5 mg/kg, po and 1 mg/kg, iv. Conditions: in vivo, read-out: Vdss. The class given is ADME, organism-based. The procedure, abridged:
as §2

The nature of data set [17]: Half life in Wistar rat at 1 mg/kg, iv. It counts as ADME, organism-based. Conditions: in vivo. Further details: dose 1 mg/kg, route intravenous. The procedure, abridged:
as §2

The test system of data set [18] is Mus musculus. The data set is described as follows: Inhibition of WIN-55212-2-induced hypothermia in mouse assessed as change in rectal temperature at 100 umol/kg sc administered 15 mins before WIN-55212-2 challenge measured after 60 mins. Further details: scale not given: the % may be the effect or the level left.

Chain of Cannabinoid receptor 1 (P21554 whole entry): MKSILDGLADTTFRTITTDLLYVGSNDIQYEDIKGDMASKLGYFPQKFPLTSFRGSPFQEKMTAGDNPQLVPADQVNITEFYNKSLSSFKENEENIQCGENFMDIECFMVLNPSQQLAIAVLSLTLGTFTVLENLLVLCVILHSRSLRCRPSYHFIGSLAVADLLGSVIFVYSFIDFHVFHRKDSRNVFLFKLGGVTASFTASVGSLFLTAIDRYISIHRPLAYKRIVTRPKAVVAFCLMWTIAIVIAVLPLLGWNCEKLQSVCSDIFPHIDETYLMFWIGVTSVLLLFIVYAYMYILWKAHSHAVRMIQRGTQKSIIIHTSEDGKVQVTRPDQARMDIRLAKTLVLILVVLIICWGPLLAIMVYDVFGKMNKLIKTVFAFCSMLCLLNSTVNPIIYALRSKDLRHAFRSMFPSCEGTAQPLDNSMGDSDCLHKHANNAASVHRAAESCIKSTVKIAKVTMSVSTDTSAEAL

What is called ED50 is the dose at which the effect has come halfway, by size or by number of responders. Turning to `Cc1c(C(=O)NN2CCCCC2)nn(-c2ccc(Cl)cc2Cl)c1-c1ccc(Cl)cc1` [RIMONABANT], in data set [1], the ED50 worked out at 0.8 µmol/kg. The Activity in data set [2] turned out to be 60.2%; in [3], 116.7%; in data set [4] it was 113.4%; in [5] it was 100.4%; in data set [6] it was 13.8%; in data set [7] it was 14.7%. Besides, the Activity in data set [8] is -0.2%.

As usually defined, the solubility is the dissolved amount per volume that the medium holds. As a reminder, the IC50 is the concentration that gives 50% inhibition. For `COc1cc(F)ccc1-c1cccc(Cn2ccc3ccc(NC(=O)CC(C)(C)O)cc32)n1`, the solubility in [9] is 17.9 µg/mL (≈ 40 µM). Also, the values for the remaining at 0.5 h in data set [10] and in [11] were 35% and 44%, respectively. In data set [12], this compound returned an IC50 of 23 nM.

On to `COc1cc(F)ccc1-c1cccc(Cn2cnc3ccc(NC(=O)C(C)(C)C)cc32)n1`, for which the remaining at 0.5 h worked out at 14% in data set [10] and 1% in data set [11]. Moreover, the IC50 in data set [12] stood at 73 nM.

In turn, `CC(C)(O)CC(=O)Nc1ccc2ccn(Cc3cccc(-c4cccc5c4OCO5)n3)c2c1` came in with a solubility in data set [9] of less than 1 µg/mL. Besides, the remaining at 0.5 h turned out to be 51% in [10] and 53% in data set [11]. Besides, the IC50 in data set [12] was 3 nM.

`Cn1cc(Cc2cccc(-c3cccc4c3OCO4)c2)c2cc(NC(=O)C(C)(C)C)ccc21` returned a solubility in data set [9] of less than 1 µg/mL. In addition, the remaining at 0.5 h in data set [10] is 52%; in data set [11], 29%. This compound gave an IC50 in [12] of 37 nM.

The AUC(0-t) is exposure summed from dosing to a finite time, without extrapolation to infinity. In general, bioavailability refers to dose-corrected exposure relative to a reference, in per cent. The term clearance denotes a measure of how efficiently the substance is removed, as volume per time. One may read the half-life as the time needed for the level to fall by half in the phase considered. As to `Cn1cc(Cc2cccc(-c3cccc4c3OCO4)n2)c2cc(NC(=O)CC(C)(C)O)ccc21`, in [9], the solubility worked out at 14.9 µg/mL (≈ 32.6 µM). Further, the results for the remaining at 0.5 h in [10] and in data set [11] were 56% and 36%, respectively. For the same compound, in data set [13], the AUC(0-t) at 7.5 h was 1290 ng·h/mL. The compound also came in with a bioavailability in data set [14] of 37%. In data set [15], this compound gave a clearance of 19 mL/min/kg. Further, in data set [16], the Vd was 1.2 L/kg. Moreover, the half-life in data set [17] is 1 h. In data set [12], this compound showed an IC50 of 5 nM. Besides, the ED50 in [1] was found to be 30 µmol/kg. Moreover, the Activity in data set [5] is 46.8%; in data set [18], 92.5%.

The compound `COc1cc(F)ccc1-c1cccc(Cc2cn(C)c3ccc(NC(=O)CC(C)(C)O)cc23)n1` yielded a solubility in data set [9] of 10.6 µg/mL (≈ 23 µM). The remaining at 0.5 h amounted to 41% in [10] and 14% in [11]. Also, in [12], it took 19 nM to reach half-maximal inhibition (IC50).

Take `COc1cc(F)ccc1-c1cccc(Cc2cn(C)c3ccc(NC(=O)C(C)(C)C)cc23)c1`: the solubility in data set [9] was less than 1 µg/mL. Moreover, the remaining at 0.5 h in [10] amounted to 70%; in [11], 72%. The same compound returned an IC50 in data set [12] of 45 nM.

In data set [9], `COc1cc(F)ccc1-c1cccc(Cc2cn(C)c3ccc(NC(=O)C(C)(C)CO)cc23)n1` displayed a solubility of 2 µg/mL (≈ 4.33 µM). In addition, the remaining at 0.5 h in [10] was 47%; in [11] it was 5%. This compound registered a concentration for half-maximal inhibition (IC50) in data set [12] of 27 nM.

`CC(C)(C)C(=O)Nc1ccc2ccn(Cc3cccc(-c4cccc5c4OCO5)c3)c2c1` yielded a solubility in [9] of less than 1 µg/mL. For the same compound, the remaining at 0.5 h stood at 72% in data set [10] and 65% in data set [11]. Also, half-maximal inhibition in data set [12] (IC50) required 51 nM.

Consider `CC(C)(C)C(=O)Nc1ccc2ncn(Cc3cccc(-c4cccc5c4OCO5)c3)c2c1`, for which the remaining at 0.5 h in [10] worked out at 35%; in [11] it was 2%. Also, in [12], the IC50 was found to be 64 nM.

In data set [9], `CC(C)(CO)C(=O)Nc1ccc2ccn(Cc3cccc(-c4cccc5c4OCO5)n3)c2c1` yielded a solubility of 3.2 µg/mL (≈ 7.22 µM). Further, the remaining at 0.5 h amounted to 62% in [10] and 52% in data set [11]. Moreover, half-maximal inhibition in [12] (IC50) was put at 7 nM.

Take `COc1cc(F)ccc1-c1cccc(Cn2ccc3ccc(NC(=O)C(C)(C)CO)cc32)n1`: the concentration in solution in data set [9] (solubility) came to 11.7 µg/mL (≈ 26.1 µM). Besides, the remaining at 0.5 h was found to be 45% in data set [10] and 54% in data set [11]. The compound further had an IC50 in data set [12] of 45 nM.

The compound `COc1cc(F)ccc1-c1cccc(Cn2ccc3ccc(NC(=O)C(C)(C)C)cc32)c1` returned a solubility in data set [9] of less than 1 µg/mL. In addition, the remaining at 0.5 h in data set [10] was found to be 51%; in [11], 58%. In data set [12], half-maximal inhibition (IC50) required 58 nM.

In data set [9], `Cn1cc(Cc2cccc(-c3cccc4c3OCO4)n2)c2cc(NC(=O)C(C)(C)CO)ccc21` returned a solubility of less than 1 µg/mL. Also, the remaining at 0.5 h was 56% in data set [10] and 16% in [11]. The half-inhibitory concentration (IC50) in data set [12] worked out at 7 nM.

With `COc1cc(F)ccc1-c1cccc(Cn2cnc3ccc(NC(=O)C(C)(C)C)cc32)c1`, in data set [12], the IC50 was 269 nM.

Consider `CC(C)(C)C(=O)Nc1ccc2ncn(Cc3cccc(-c4cccc5c4OCO5)n3)c2c1`, for which the remaining at 0.5 h stood at 28% in data set [10] and 17% in data set [11]. Also, in data set [12], inhibition was half-maximal at 21 nM (IC50).

Turning to `COc1ccccc1-c1cccc(Cn2cnc3ccc(C(=O)NCc4cccc(F)c4)cc32)c1`, the results for the remaining at 0.5 h in data set [10] and in data set [11] were 2% and 0%, respectively. For the same compound, the midpoint of inhibition in data set [12], the IC50, lay at 104 nM.
